From paper PMC7396962 (Xenobiotica; the fate of foreign compounds in biological …, 2020)
≈ marks a conversion by molar mass, not a printed value.

How the values were obtained:
[1] = rat, in vivo; cited from earlier work
[2] = system: HepG2 hepatocellular carcinoma cell line; conditions: cited from earlier work
[3] = target: T1, MRP4 (Homo sapiens, UniProt O15439); assay: Glucuronide excretion in HeLa1A1 cells with knock-down of MRP4; format: cell-based; conditions: knock-down of MRP4 transporter
T1 sequence (O15439 1-1325): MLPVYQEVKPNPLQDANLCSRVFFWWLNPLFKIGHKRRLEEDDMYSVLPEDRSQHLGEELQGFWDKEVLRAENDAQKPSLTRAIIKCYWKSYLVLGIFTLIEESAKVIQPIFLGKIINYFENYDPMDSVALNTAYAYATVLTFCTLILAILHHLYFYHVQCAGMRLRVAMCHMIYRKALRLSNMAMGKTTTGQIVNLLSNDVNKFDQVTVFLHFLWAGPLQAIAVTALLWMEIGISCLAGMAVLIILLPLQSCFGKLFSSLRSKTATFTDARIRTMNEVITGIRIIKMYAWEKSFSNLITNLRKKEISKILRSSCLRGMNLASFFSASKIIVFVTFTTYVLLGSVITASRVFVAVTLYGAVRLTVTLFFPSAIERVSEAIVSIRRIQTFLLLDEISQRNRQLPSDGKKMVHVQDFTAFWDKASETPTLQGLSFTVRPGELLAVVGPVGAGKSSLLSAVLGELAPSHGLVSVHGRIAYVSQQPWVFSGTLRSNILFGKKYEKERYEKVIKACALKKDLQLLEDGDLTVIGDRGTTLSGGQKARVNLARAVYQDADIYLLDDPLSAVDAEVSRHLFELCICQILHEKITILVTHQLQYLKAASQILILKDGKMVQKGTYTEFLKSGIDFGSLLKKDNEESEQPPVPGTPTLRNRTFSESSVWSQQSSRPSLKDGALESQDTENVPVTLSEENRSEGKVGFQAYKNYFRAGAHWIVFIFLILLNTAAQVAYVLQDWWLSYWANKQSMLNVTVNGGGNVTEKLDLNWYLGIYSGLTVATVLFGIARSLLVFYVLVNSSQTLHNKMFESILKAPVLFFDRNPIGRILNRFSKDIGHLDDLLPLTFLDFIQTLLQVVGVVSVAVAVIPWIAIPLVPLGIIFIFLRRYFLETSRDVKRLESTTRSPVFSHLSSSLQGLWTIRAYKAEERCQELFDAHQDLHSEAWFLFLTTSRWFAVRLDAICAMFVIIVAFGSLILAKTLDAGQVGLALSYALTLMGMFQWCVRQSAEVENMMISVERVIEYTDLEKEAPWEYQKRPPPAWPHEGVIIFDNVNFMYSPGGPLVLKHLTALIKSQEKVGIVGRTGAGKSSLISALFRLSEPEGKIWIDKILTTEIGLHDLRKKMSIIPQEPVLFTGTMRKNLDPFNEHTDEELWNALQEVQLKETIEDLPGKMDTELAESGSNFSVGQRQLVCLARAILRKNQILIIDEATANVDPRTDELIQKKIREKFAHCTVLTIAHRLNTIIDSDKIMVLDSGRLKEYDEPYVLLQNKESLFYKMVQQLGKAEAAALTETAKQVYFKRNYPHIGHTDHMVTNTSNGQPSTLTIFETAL
How it was run: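 HeLa1A1 cells at ~50% confluence transiently transfected with transporter shRNA plasmid (10 μg/mL); medium replaced at 6 h; scrambled shRNA as control. At confluence cells washed and incubated with test compound in HBSS. Extracellular glucuronide sampled over 2 h and intracellular glucuronide measured at the end. ER = V·dC/dt, CLapp = ER/Ci, fmet calculated; triplicate.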

[4] = target: T2, CYP2C8 (Homo sapiens, UniProt P10632); format: in vitro ADME; conditions: panel of HLMs (n = 9), substrate 10 μM, p = 0.001
T2 sequence (P10632 1-490): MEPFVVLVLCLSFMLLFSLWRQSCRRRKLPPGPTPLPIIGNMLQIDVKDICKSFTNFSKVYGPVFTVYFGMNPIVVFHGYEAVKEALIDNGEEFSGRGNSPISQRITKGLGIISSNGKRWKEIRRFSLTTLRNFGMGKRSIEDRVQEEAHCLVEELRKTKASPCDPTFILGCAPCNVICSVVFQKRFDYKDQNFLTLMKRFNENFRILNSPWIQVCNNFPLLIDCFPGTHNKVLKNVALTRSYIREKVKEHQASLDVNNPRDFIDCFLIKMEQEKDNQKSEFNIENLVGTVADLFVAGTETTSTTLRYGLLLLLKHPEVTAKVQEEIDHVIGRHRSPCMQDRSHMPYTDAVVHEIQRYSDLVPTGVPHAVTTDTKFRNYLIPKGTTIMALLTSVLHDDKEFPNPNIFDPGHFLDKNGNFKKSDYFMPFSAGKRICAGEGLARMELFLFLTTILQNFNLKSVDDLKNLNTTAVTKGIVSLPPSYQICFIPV
How it was run: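 Nine individual human liver microsomes (1 mg/mL) each incubated with test compound at 10 μM plus 1 mM NADPH, pH 7.4, 37 °C, 60 min. Oxidation rates correlated by linear regression (r) with each donor's paclitaxel 6-hydroxylation activity. p < 0.05 taken as significant.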

[5] = system: human UGT1A1; conditions: cited from earlier work
[6] = system: PPAR-γ; conditions: ref Ma et al., 2016; cited from earlier work
[7] = rat, in vivo, cited from earlier work
[8] = system: pooled HLM; assay: Glucuronidation of CA in pooled HLM; format: in vitro ADME, human; conditions: higher than phase I metabolism
How it was run: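 Pooled human liver microsomes (1 mg/mL) with test compound 0.16–80 μM, UDPGA 3.5 mM, alamethicin 22 μg/mL, saccharolactone 4.4 mM and MgCl2 0.88 mM in Tris-HCl pH 7.4, 37 °C for 60 min. Phase I run in parallel with 1 mM NADPH. Metabolites quantified by UHPLC-UV (270 nm) as parent equivalents; kinetics fitted by model, CLint = Vmax/Km; triplicate.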

CC(C)=CCC/C(C)=C/Cc1cc(-c2coc3cc(O)ccc3c2=O)ccc1O [CA, Corylifol A]
distribution concentrations of CA at different nuclei [1]: 260.63 to 493.29 ng·h/g
IC50, cytotoxic activity [2]: 4.6 µg/mL (≈ 11.8 µM)
fmet value of CA [3]: significant decrease
correlation (r) between CA-mono-oxidation and paclitaxel-6-hydroxylation [4]: 0.921
IC50 [5]: 650 nM
Ki [5]: 790 nM
in vitro PPAR-γ activation [6]: PPAR-γ activation
maximal plasma concentration (Cmax) of CA ([7]; 2 g/kg): 8.87 ng/mL
Cmax of CA ([7]; po, 1.2 g/kg): 1.70 ng/mL
intrinsic clearance value of glucuronidation relative to phase I metabolism [8]: 4 fold
